{"source": "ChEMBL document CHEMBL5724801", "about": "“EUbOPEN Chemogenomics Library - Multiplex” (2024)", "tested_on": "HEK-293T", "test": "Multiplex assay against HEK293T", "format": "toxicity, cell-based", "details": "human", "procedure,_shortened": "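On a CQ1 microscope at 37°C and 5% CO2, live cells were imaged after compound addition. They had been stained at seeding with Hoechst33342, BioTracker Green Microtubule Cytoskeleton Dye, MitoTracker Red and Annexin V Alexa Fluor 680. CellPathfinder machine-learning gating assigned cells to Hoechst high-intensity objects or normal cells, normal cells to healthy, pyknosed or fragmented nuclei, and pyknosed cells to mitotic or apoptotic. Tubulin, mitochondrial-mass and membrane-permeability phenotypes are per cents of healthy-nucleus cells.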", "key": {"[1]": {"details": "12 h, 1 µM, compound concentration 1 uM"}, "[2]": {"details": "12 h, 10 µM, compound concentration 10 uM"}, "[3]": {"details": "24 h, 1 µM, compound concentration 1 uM"}, "[4]": {"details": "24 h, 10 µM, compound concentration 10 uM"}, "[5]": {"details": "48 h, 1 µM, compound concentration 1 uM"}, "[6]": {"details": "48 h, 10 µM, compound concentration 10 uM"}}, "note": "“And” between values parts separate entries of the source, which are not always exact repeats. Equal values may be shown once."}
{"smiles": "CC(C)c1ccc(/C=N/NC(=O)c2ccc(O)cc2)cc1", "values": [{"measurement": "Population Apoptotic (%)", "setting": "[1]", "value": "6.34% and 9.68%"}, {"measurement": "Population Fragmented Nuclei (%)", "setting": "[1]", "value": "1.61% and 0.64%"}, {"measurement": "Population Healthy Nuclei (%)", "setting": "[1]", "value": "60.22% and 20.38%"}, {"measurement": "Population Hoechst High Intensity Objects (%)", "setting": "[1]", "value": "0.53% and 0%"}, {"measurement": "Population Membrane Permeable-Phenotype (%)", "setting": "[1]", "value": "0.45% and 0%"}, {"measurement": "Population Mitochondria Different-Phenotype (%)", "setting": "[1]", "value": "40.62% and 43.75%"}, {"measurement": "Population Mitotic Cells (%)", "setting": "[1]", "value": "93.66% and 90.32%"}, {"measurement": "Population Normal (%)", "setting": "[1]", "value": "99.47% and 100%"}, {"measurement": "Population Pyknosed Nuclei (%)", "setting": "[1]", "value": "38.17% and 78.98%"}, {"measurement": "Total Cell Count", "setting": "[1]", "value": "374 and 157"}, {"measurement": "Population Apoptotic (%)", "setting": "[2]", "value": "12.69% and 7.75%"}, {"measurement": "Population Fragmented Nuclei (%)", "setting": "[2]", "value": "8.73% and 1.3%"}, {"measurement": "Population Hoechst High Intensity Objects (%)", "setting": "[2]", "value": "0.28% and 0%"}, {"measurement": "Population Membrane Permeable-Phenotype (%)", "setting": "[2]", "value": 0, "unit": "%"}, {"measurement": "Population Mitochondria Different-Phenotype (%)", "setting": "[2]", "value": "41.58% and 26.09%"}, {"measurement": "Population Mitotic Cells (%)", "setting": "[2]", "value": "87.31% and 92.25%"}, {"measurement": "Population Normal (%)", "setting": "[2]", "value": "99.72% and 100%"}, {"measurement": "Population Pyknosed Nuclei (%)", "setting": "[2]", "value": "37.75% and 83.77%"}, {"measurement": "Total Cell Count", "setting": "[2]", "value": "356 and 154"}, {"measurement": "Population Apoptotic (%)", "setting": "[3]", "value": "16.67% and 14.29%"}, {"measurement": "Population Fragmented Nuclei (%)", "setting": "[3]", "value": "1.59% and 2.38%"}, {"measurement": "Population Healthy Nuclei (%)", "setting": "[3]", "value": "75.09% and 35.12%"}, {"measurement": "Population Hoechst High Intensity Objects (%)", "setting": "[3]", "value": 0, "unit": "%"}, {"measurement": "Population Membrane Permeable-Phenotype (%)", "setting": "[3]", "value": "0.71% and 3.39%"}, {"measurement": "Population Mitochondria Different-Phenotype (%)", "setting": "[3]", "value": "15.53% and 13.56%"}, {"measurement": "Population Mitotic Cells (%)", "setting": "[3]", "value": "83.33% and 85.71%"}, {"measurement": "Population Normal (%)", "setting": "[3]", "value": 100, "unit": "%"}, {"measurement": "Population Pyknosed Nuclei (%)", "setting": "[3]", "value": "23.32% and 62.5%"}, {"measurement": "Population Tubulin-Different-Phenotype (%)", "setting": "[3]", "value": "14.59% and 5.08%"}, {"measurement": "Population Apoptotic (%)", "setting": "[4]", "value": "14.4% and 12.98%"}, {"measurement": "Population Fragmented Nuclei (%)", "setting": "[4]", "value": "6.23% and 2.06%"}, {"measurement": "Population Healthy Nuclei (%)", "setting": "[4]", "value": "70.88% and 30.41%"}, {"measurement": "Population Hoechst High Intensity Objects (%)", "setting": "[4]", "value": 0, "unit": "%"}, {"measurement": "Population Membrane Permeable-Phenotype (%)", "setting": "[4]", "value": "0.78% and 0%"}, {"measurement": "Population Mitochondria Different-Phenotype (%)", "setting": "[4]", "value": "15.5% and 15.25%"}, {"measurement": "Population Mitotic Cells (%)", "setting": "[4]", "value": "85.6% and 87.02%"}, {"measurement": "Population Normal (%)", "setting": "[4]", "value": 100, "unit": "%"}, {"measurement": "Population Pyknosed Nuclei (%)", "setting": "[4]", "value": "22.89% and 67.53%"}, {"measurement": "Population Tubulin-Different-Phenotype (%)", "setting": "[4]", "value": "5.43% and 1.69%"}, {"measurement": "Total Cell Count", "setting": "[4]", "value": "546 and 194"}, {"measurement": "Population Apoptotic (%)", "setting": "[5]", "value": "8.44% and 19.78%"}, {"measurement": "Population Fragmented Nuclei (%)", "setting": "[5]", "value": "2.76% and 1.47%"}, {"measurement": "Population Healthy Nuclei (%)", "setting": "[5]", "value": "85.78% and 53.92%"}, {"measurement": "Population Hoechst High Intensity Objects (%)", "setting": "[5]", "value": "0.15% and 0%"}, {"measurement": "Population Membrane Permeable-Phenotype (%)", "setting": "[5]", "value": "4.34% and 1.82%"}, {"measurement": "Population Mitochondria Different-Phenotype (%)", "setting": "[5]", "value": "13.72% and 24.55%"}, {"measurement": "Population Mitotic Cells (%)", "setting": "[5]", "value": "91.56% and 80.22%"}, {"measurement": "Population Normal (%)", "setting": "[5]", "value": "99.85% and 100%"}, {"measurement": "Population Apoptotic (%)", "setting": "[6]", "value": "10.39% and 16.36%"}, {"measurement": "Population Fragmented Nuclei (%)", "setting": "[6]", "value": "4.43% and 3.38%"}, {"measurement": "Population Healthy Nuclei (%)", "setting": "[6]", "value": "84.38% and 70.05%"}, {"measurement": "Population Hoechst High Intensity Objects (%)", "setting": "[6]", "value": "0.22% and 0%"}, {"measurement": "Population Membrane Permeable-Phenotype (%)", "setting": "[6]", "value": "1.81% and 0.69%"}, {"measurement": "Population Mitochondria Different-Phenotype (%)", "setting": "[6]", "value": "7.58% and 15.17%"}, {"measurement": "Population Mitotic Cells (%)", "setting": "[6]", "value": "89.61% and 83.64%"}, {"measurement": "Population Normal (%)", "setting": "[6]", "value": "99.78% and 100%"}, {"measurement": "Population Pyknosed Nuclei (%)", "setting": "[6]", "value": "11.19% and 26.57%"}, {"measurement": "Population Tubulin-Different-Phenotype (%)", "setting": "[6]", "value": "1.03% and 9.66%"}]}
{"smiles": "S=c1[nH]nc(-c2cccs2)n1-c1ccccc1", "values": [{"measurement": "Population Apoptotic (%)", "setting": "[1]", "value": "14.62% and 11.2%"}, {"measurement": "Population Fragmented Nuclei (%)", "setting": "[1]", "value": "2.05% and 4.52%"}, {"measurement": "Population Hoechst High Intensity Objects (%)", "setting": "[1]", "value": "1.01% and 0%"}, {"measurement": "Population Membrane Permeable-Phenotype (%)", "setting": "[1]", "value": "0% and 4.35%"}, {"measurement": "Population Mitochondria Different-Phenotype (%)", "setting": "[1]", "value": "35.03% and 21.74%"}, {"measurement": "Population Mitotic Cells (%)", "setting": "[1]", "value": "85.38% and 88.8%"}, {"measurement": "Population Normal (%)", "setting": "[1]", "value": "98.99% and 100%"}, {"measurement": "Population Pyknosed Nuclei (%)", "setting": "[1]", "value": "44.37% and 80.65%"}, {"measurement": "Total Cell Count", "setting": "[1]", "value": "296 and 155"}, {"measurement": "Population Apoptotic (%)", "setting": "[2]", "value": "8.82% and 18.42%"}, {"measurement": "Population Fragmented Nuclei (%)", "setting": "[2]", "value": "0.89% and 2.82%"}, {"measurement": "Population Hoechst High Intensity Objects (%)", "setting": "[2]", "value": 0, "unit": "%"}, {"measurement": "Population Membrane Permeable-Phenotype (%)", "setting": "[2]", "value": 0, "unit": "%"}, {"measurement": "Population Mitotic Cells (%)", "setting": "[2]", "value": "91.18% and 81.58%"}, {"measurement": "Population Normal (%)", "setting": "[2]", "value": 100, "unit": "%"}, {"measurement": "Population Pyknosed Nuclei (%)", "setting": "[2]", "value": "40.24% and 80.28%"}, {"measurement": "Population Tubulin-Different-Phenotype (%)", "setting": "[2]", "value": "9.05% and 25%"}, {"measurement": "Total Cell Count", "setting": "[2]", "value": "338 and 142"}, {"measurement": "Population Apoptotic (%)", "setting": "[3]", "value": "11.36% and 17.16%"}, {"measurement": "Population Fragmented Nuclei (%)", "setting": "[3]", "value": "1.73% and 2.2%"}, {"measurement": "Population Hoechst High Intensity Objects (%)", "setting": "[3]", "value": "0.76% and 0%"}, {"measurement": "Population Membrane Permeable-Phenotype (%)", "setting": "[3]", "value": "0.26% and 2.27%"}, {"measurement": "Population Mitochondria Different-Phenotype (%)", "setting": "[3]", "value": "13.46% and 15.91%"}, {"measurement": "Population Mitotic Cells (%)", "setting": "[3]", "value": "88.64% and 82.84%"}, {"measurement": "Population Normal (%)", "setting": "[3]", "value": "99.24% and 100%"}, {"measurement": "Population Pyknosed Nuclei (%)", "setting": "[3]", "value": "25.38% and 73.63%"}, {"measurement": "Population Tubulin-Different-Phenotype (%)", "setting": "[3]", "value": "8.97% and 6.82%"}, {"measurement": "Total Cell Count", "setting": "[3]", "value": "524 and 182"}, {"measurement": "Population Apoptotic (%)", "setting": "[4]", "value": "17.95% and 22%"}, {"measurement": "Population Fragmented Nuclei (%)", "setting": "[4]", "value": "1.78% and 2.9%"}, {"measurement": "Population Hoechst High Intensity Objects (%)", "setting": "[4]", "value": 0, "unit": "%"}, {"measurement": "Population Membrane Permeable-Phenotype (%)", "setting": "[4]", "value": "0.53% and 0%"}, {"measurement": "Population Mitochondria Different-Phenotype (%)", "setting": "[4]", "value": "11.35% and 2.94%"}, {"measurement": "Population Mitotic Cells (%)", "setting": "[4]", "value": "82.05% and 78%"}, {"measurement": "Population Normal (%)", "setting": "[4]", "value": 100, "unit": "%"}, {"measurement": "Population Tubulin-Different-Phenotype (%)", "setting": "[4]", "value": "9.76% and 8.82%"}, {"measurement": "Population Fragmented Nuclei (%)", "setting": "[5]", "value": "2.52% and 0.96%"}, {"measurement": "Population Healthy Nuclei (%)", "setting": "[5]", "value": "87.46% and 66.83%"}, {"measurement": "Population Hoechst High Intensity Objects (%)", "setting": "[5]", "value": "0.07% and 0%"}, {"measurement": "Population Membrane Permeable-Phenotype (%)", "setting": "[5]", "value": "4.24% and 5.04%"}, {"measurement": "Population Mitochondria Different-Phenotype (%)", "setting": "[5]", "value": "13.4% and 16.55%"}, {"measurement": "Population Mitotic Cells (%)", "setting": "[5]", "value": "94.07% and 77.61%"}, {"measurement": "Population Normal (%)", "setting": "[5]", "value": "99.93% and 100%"}, {"measurement": "Population Apoptotic (%)", "setting": "[6]", "value": "10.32% and 16.67%"}, {"measurement": "Population Fragmented Nuclei (%)", "setting": "[6]", "value": "2.79% and 3.68%"}, {"measurement": "Population Healthy Nuclei (%)", "setting": "[6]", "value": "86.89% and 63.19%"}, {"measurement": "Population Hoechst High Intensity Objects (%)", "setting": "[6]", "value": 0, "unit": "%"}, {"measurement": "Population Membrane Permeable-Phenotype (%)", "setting": "[6]", "value": "5.38% and 1.94%"}, {"measurement": "Population Mitochondria Different-Phenotype (%)", "setting": "[6]", "value": "11.04% and 20.39%"}, {"measurement": "Population Mitotic Cells (%)", "setting": "[6]", "value": "89.68% and 83.33%"}, {"measurement": "Population Normal (%)", "setting": "[6]", "value": 100, "unit": "%"}]}
